Results taken from ChEMBL document CHEMBL4014309, “Development of an Acrylate Derivative Targeting the NLRP3 Inflammasome for the Treatment of Inflammatory Bowel Disease” (J Med Chem, 2017).
≈ marks a conversion by molar mass, not a printed value. Calls of active or inactive are those of the source. The calls are words filed in the database; no cut-off is given here.

Assays:
[1] = Cysteamine reactivity in PBS assessed as free compound level at pH 7.4 measured after 60 mins by DTNB reagent based RP-UHPLC analysis
Method in brief: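 The compound was reacted with excess cysteamine in pH 7.4 phosphate buffer with CH3CN cosolvent at 37 °C. Remaining compound was followed by UHPLC over 4 h, sampled at 30 min, 60 min and 4 h, and expressed as percent of starting concentration.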

Caspase-1 (Homo sapiens) = molecular target: T1, Caspase-1 (Homo sapiens) (UniProt P29466); experiment: Inhibition of recombinant human caspase-1 at 10 to 100 uM using z-YVAD-AFC as substrate measured every 10 mins for 3 hrs by fluorescence analysis
T1 sequence (whole entry): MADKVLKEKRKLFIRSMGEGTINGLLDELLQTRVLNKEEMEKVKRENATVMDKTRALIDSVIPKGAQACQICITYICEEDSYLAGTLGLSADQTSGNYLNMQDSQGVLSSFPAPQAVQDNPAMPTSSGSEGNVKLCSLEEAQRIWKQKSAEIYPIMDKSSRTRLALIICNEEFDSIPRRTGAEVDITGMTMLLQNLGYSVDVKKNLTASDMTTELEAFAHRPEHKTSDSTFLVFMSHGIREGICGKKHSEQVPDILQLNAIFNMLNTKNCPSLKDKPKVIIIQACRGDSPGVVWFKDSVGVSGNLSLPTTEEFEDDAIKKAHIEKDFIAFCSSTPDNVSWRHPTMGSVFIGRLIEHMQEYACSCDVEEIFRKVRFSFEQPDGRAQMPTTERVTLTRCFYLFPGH

HEK293 = experiment: Cytotoxicity against HEK293 cells assessed as extracellular LDH level at 10 to 100 uM after 24 hrs; type: cell-based; settings: human, hek293, 24 h
[2] = molecular target: NACHT, LRR and PYD domains-containing protein 3 (Homo sapiens) (UniProt Q96P20); experiment: Inhibition of recombinant YFP-tagged NLRP3 (unknown origin) expressed in HEK293 cells co-expressing luciferase assessed as reduction in nigericin-induced intracellular K+ decrease-mediated conformational changes in protein at 10 to 100 uM measured after 24 hrs by BRET assay; type: cell-based
Sequence of NACHT, LRR and PYD domains-containing protein 3 (Homo sapiens) (Q96P20 whole entry, the tested form may be a part): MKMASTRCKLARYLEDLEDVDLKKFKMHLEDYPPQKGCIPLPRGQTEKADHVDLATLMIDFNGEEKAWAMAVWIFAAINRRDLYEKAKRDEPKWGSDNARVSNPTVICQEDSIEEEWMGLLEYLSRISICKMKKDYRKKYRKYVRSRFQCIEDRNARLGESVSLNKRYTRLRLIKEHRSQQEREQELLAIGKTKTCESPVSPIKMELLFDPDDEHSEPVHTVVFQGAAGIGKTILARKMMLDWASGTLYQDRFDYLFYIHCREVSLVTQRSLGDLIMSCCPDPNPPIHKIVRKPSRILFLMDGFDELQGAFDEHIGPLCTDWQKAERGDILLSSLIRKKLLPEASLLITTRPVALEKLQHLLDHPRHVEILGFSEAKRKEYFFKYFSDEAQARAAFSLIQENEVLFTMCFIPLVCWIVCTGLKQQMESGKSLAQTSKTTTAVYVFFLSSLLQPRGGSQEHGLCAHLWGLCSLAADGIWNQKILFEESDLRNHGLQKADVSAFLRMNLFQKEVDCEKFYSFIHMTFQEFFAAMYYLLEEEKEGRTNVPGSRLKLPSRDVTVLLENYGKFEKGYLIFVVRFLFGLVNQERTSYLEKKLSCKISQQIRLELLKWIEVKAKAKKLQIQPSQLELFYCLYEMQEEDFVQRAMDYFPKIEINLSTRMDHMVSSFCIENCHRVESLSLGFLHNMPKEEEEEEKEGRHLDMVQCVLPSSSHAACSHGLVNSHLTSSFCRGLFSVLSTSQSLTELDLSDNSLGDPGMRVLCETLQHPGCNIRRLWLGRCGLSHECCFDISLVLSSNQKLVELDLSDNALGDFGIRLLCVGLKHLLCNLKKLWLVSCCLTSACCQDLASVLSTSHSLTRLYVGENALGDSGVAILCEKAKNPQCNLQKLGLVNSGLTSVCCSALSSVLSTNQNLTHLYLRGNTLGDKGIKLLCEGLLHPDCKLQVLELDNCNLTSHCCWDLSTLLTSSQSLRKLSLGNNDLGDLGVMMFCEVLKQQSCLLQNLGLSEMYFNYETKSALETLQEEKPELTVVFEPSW
Method in brief: (§1)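 HEK293 cells stably expressing YFP-NLRP3-Luc were grown in DMEM with 10% FCS, plated on poly-L-lysine, and exposed to compound or vehicle (15 h per methods; 24 h per figure legend). Cells were washed, then BRET was read after adding coelenterazine-H (5 µM). Kinetics used nigericin (10 µM) in vehicle or high-K+ (140 mM) buffer. Slopes of three phases were taken; mean ± SEM, n = 5–12.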

[3] = molecular target: NACHT, LRR and PYD domains-containing protein 3 (Homo sapiens) (UniProt Q96P20); experiment: Inhibition of recombinant YFP-tagged NLRP3 (unknown origin) expressed in HEK293 cells co-expressing luciferase assessed as initial conformational changes in protein by measuring increase in nigericin-induced decrease in intracellular K+ level at 10 to 100 uM measured after 24 hrs by BRET assay; type: cell-based; method in brief: as §1
[4] = molecular target: NACHT, LRR and PYD domains-containing protein 3 (Homo sapiens) (UniProt Q96P20); experiment: Irreversible inhibition of His-FLAG- tagged NLRP3-ATPase (unknown origin) at 100 uM preincubated for 55 mins followed by compound wash-out and ATP addition measured after 40 mins by ADP-Glo assay
Method in brief: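 His-FLAG NLRP3 (105 ng/well) captured on anti-FLAG-coated, BSA-blocked wells for 3 h at 4 °C. Compound (100 µM final, 2% DMSO) preincubated 55 min at 37 °C. Wells were washed three times (or not washed), then ATP (250 µM) was added for 40 min at 37 °C. ADP was read by ADP-Glo. Equal protein loading was checked by anti-His ELISA.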

[5] = Solubility of the compound in PBS at 1.56 mg […] and pH 7.4 after 24 hrs by UHPLC-MS analysis; type: physicochemical
[6] = Drug metabolism in Sprague-Dawley rat ileum tract assessed as 2-(2-chlorobenzyl)acrylic acid level at 12.5 mg as suspension in olive oil measured after 2 hrs by UHPLC-M; type: ADME; settings: in vivo
Duodenum = experiment: Drug metabolism in Sprague-Dawley rat duodenum assessed as 2-(2-chlorobenzyl)acrylic acid level at 12.5 mg as suspension in olive oil measured after 2 hrs by UHPLC-MS analysis; type: ADME, tissue-based; settings: in vivo
Liver = experiment: Drug metabolism in Sprague-Dawley rat liver microsomes assessed as formation of 2-(2-chlorobenzyl)acrylic acid at 100 uM at <1 min in presence of NADPH by UHPLC-MS analysis; type: ADME, microsome
Rattus norvegicus [7] = experiment: Antiinflammatory activity in DNBS-induced Sprague-Dawley rat colitis model assessed as reduction in DNBS-induced spleen weight increase by measuring increase in spleen weight at 12.5 mg/kg/day, ig administered as suspension in olive oil for 6 days simulatneously with 6 days of DNBS-challenge measured daily during compound dosing (reference value: 39.3%); type: functional; parameters: scale not given: the % may be the effect or the level left
Method in brief: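 Spleen weight was used as an index of systemic inflammation. Rats had intrarectal DNBS (15 mg/0.25 mL 50% ethanol) and 6 days of intragastric dosing: 1 mg/kg/day in 1% methylcellulose, or 12.5–50 mg/kg/day in 0.2 mL olive oil. The spleen was weighed at sacrifice and expressed as percent increase versus control, n = 10.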

Rattus norvegicus [8] = experiment: Antiinflammatory activity in DNBS-induced Sprague-Dawley rat colitis model assessed as attenuation of DNBS-induced decrease in colonic length administered ig as suspension in olive oil for 6 days simulatneously with 6 days of DNBS-challenge; type: functional
Rattus norvegicus [9] = experiment: Antiinflammatory activity in DNBS-induced Sprague-Dawley rat colitis model assessed as DNBS-induced macroscopic damage score at 50 mg/kg/day, ig administered as suspension in olive oil for 6 days simulatneously with 6 days of DNBS-challenge (reference value: 8.6 +/- 0.6); type: functional
Rattus norvegicus [10] = experiment: Anti-inflammatory activity in DNBS-induced Sprague-Dawley rat colitis model assessed as reduction in DNBS-induced IL-1beta levels in colon administered ig for 6 days simulatneously with 6 days of DNBS-challenge by ELISA; type: functional
Rattus norvegicus [11] = experiment: Anti-inflammatory activity in DNBS-induced Sprague-Dawley rat colitis model assessed as DNBS-induced TNFalpha levels in colon at 12.5 mg/kg/day, ig for 6 days simulatneously with 6 days of DNBS-challenge by ELISA (reference value: 5.9 +/- 0.6 pg/mg); type: functional
[12] = molecular target: NACHT, LRR and PYD domains-containing protein 3 (Mus musculus) (UniProt Q8R4B8); experiment: Inhibition of NLRP3 inflammasome in LPS-primed C57BL/6 mouse bone marrow derived macrophages assessed as reduction in ATP-induced pyroptosis at 10 to 100 uM preincubated for 1 hr followed by stimulation with ATP measured after 30 mins by LDH release assay
Sequence of NACHT, LRR and PYD domains-containing protein 3 (Mus musculus) (Q8R4B8 whole entry, the tested form may be a part): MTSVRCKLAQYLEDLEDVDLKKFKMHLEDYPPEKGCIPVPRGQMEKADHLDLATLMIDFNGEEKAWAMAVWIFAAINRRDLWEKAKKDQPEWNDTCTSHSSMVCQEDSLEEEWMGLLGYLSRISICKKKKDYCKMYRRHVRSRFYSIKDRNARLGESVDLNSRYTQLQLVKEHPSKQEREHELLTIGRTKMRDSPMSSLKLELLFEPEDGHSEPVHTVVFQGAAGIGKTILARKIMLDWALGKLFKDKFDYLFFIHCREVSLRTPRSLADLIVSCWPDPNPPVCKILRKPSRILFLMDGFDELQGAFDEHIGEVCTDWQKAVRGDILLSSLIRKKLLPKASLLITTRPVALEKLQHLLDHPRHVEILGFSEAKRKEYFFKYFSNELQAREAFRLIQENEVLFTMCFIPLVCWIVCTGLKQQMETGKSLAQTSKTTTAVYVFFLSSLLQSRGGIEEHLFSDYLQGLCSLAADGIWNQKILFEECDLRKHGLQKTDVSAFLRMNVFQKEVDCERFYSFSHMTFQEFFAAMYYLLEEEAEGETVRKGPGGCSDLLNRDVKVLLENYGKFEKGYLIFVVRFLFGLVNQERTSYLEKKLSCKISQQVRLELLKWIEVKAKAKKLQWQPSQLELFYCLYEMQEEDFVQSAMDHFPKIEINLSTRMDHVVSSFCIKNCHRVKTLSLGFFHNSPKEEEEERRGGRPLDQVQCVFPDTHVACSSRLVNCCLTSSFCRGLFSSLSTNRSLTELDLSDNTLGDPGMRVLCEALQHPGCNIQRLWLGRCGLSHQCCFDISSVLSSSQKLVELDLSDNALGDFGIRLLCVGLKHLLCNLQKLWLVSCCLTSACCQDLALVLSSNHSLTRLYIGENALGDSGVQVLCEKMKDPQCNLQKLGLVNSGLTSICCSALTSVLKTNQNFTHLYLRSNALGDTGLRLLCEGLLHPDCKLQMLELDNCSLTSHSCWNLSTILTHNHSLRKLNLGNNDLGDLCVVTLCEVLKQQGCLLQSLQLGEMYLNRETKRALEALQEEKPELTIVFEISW
Method in brief: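 Bone marrow macrophages from C57BL/6 mice, differentiated with 20% L-cell medium, primed with LPS (1 µg/mL, 3 h). Test agent or vehicle was added for 1 h, then ATP (5 mM, 30 min) or nigericin (10 µM, 30 min). IL-1β in the medium was measured by ELISA. LDH in the medium was measured colorimetrically as % of total cellular LDH.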

Rattus norvegicus [13] = experiment: Toxicity in Sprague-Dawley rat at 50 mg/kg/day, ig; type: organism-based; settings: in vivo, po
Method in brief: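 Rats received intrarectal DNBS (15 mg in 0.25 mL 50% ethanol) or none. Dosing was intragastric for 6 days from induction: compound 12.5–50 mg/kg/day in 0.2 mL olive oil, or dexamethasone 1 mg/kg/day in 0.2 mL 1% methylcellulose. Body weight change was recorded at end; n = 10, mean ± SEM.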

inhibition (Caspase-1 (Homo sapiens)): inactive | inhibition [2]: Active | inhibition [3]: inactive | inhibition [4]: 40% | solubility at 24 h [5]: 6 µg/mL (≈ 26.7 µM) | Drug metabolism [6]: Metabolite_Detected | Drug metabolism (Duodenum): Metabolite_Detected | Drug metabolism (Liver): Metabolite_Detected | inhibition [12]: Active
Compound: C=C(Cc1ccccc1Cl)C(=O)OCC
Stability [1]: 83.3% | Activity (HEK293): Non-Toxic | Activity (Rattus norvegicus [7]): 2.2% | Activity (Rattus norvegicus [8]): Dose-dependent effect | Activity_index (Rattus norvegicus [9]): 2.8 | Activity (Rattus norvegicus [10]): Dose-dependent effect | Activity (Rattus norvegicus [11]): 3.5 pg/mg | Activity (Rattus norvegicus [13]): Non-Toxic
